In ChEMBL document CHEMBL1165950, “Design and synthesis of new potent anticancer pyrazoles with high FLT3 kinase inhibitory selectivity” (Bioorg Med Chem, 2010):

Assays:
Type in all cases: functional
[1] = test system: HOP-92; assay: Growth inhibition of human HOP92 cells after 48 hrs by sulforhodamine B assay; conditions: HOP-92, 48 h; for CC50: read-out: LC50 (the source's name)
Method in brief: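 NCI 60-cell screen, five-dose mode. Cells grown in RPMI 1640 with 5% FBS and 2 mM L-glutamine and plated at 5000-40,000 cells/well according to doubling time. After 24 h preincubation, a Tz plate was TCA-fixed. Five concentrations (10-fold or 1/2 log dilutions) were applied for 48 h at 37 °C. SRB staining read at 515 nm. IC50 taken from [(Ti-Tz)/(C-Tz)]×100 = 50.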

[2] = test system: HL-60(TB); assay: Cytotoxicity against human HL-60(TB) cells assessed as cell growth at 10 uM after 48 hrs by sulforhodamine B assay; conditions: HL-60, 48 h, read-out: Activity
Method in brief: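 NCI 60-cell panel. Cells are grown in RPMI 1640 with 5% FBS and 2 mM L-glutamine, seeded at 5000–40,000 cells/well according to doubling time, and preincubated 24 h. Time-zero plates are TCA-fixed. Compound from DMSO stock is given at five 10-fold or 1/2-log concentrations for 48 h at 37 °C, 5% CO2. Suspension cells are fixed with 80% TCA (final 16%) and SRB-stained, with absorbance at 515 nm. Percent growth is derived from Tz, control and test readings.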

[3] = test system: K562; assay: Cytotoxicity against human K562 cells assessed as cell growth at 10 uM; conditions: read-out: Activity
Method in brief: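 Single-dose NCI-60 screen at 10 µM. Cells were grown in RPMI 1640 with 5% FBS and 2 mM L-glutamine, then treated for 48 h at 37 °C. Protein was measured by SRB staining with absorbance at 515 nm. Percentage growth was recorded, and inhibition percentage was calculated as 100 minus growth percentage.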

[4] = test system: SNB-75; assay: Cytotoxicity against human SNB75 cells assessed as cell growth at 10 uM; conditions: read-out: Activity
Method in brief: (§1)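 NCI-60 screen: cells grown in RPMI 1640 with 5% FBS and 2 mM L-glutamine, plated at 5000–40,000 cells/well according to doubling time, and preincubated 24 h at 37 °C, 5% CO2. The single 10 µM dose (DMSO stock) was added, then incubated 48 h. Cells were TCA-fixed and stained with 0.4% SRB, read at 515 nm, and growth % calculated against time-zero and control plates.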

[5] = test system: HCT-116; assay: Cytotoxicity against human HCT116 cells assessed as cell growth at 1 uM after 48 hrs by sulforhodamine B assay; conditions: HCT-116, 48 h, read-out: Activity
[6] = test system: OVCAR-3; assay: Cytotoxicity against human OVCAR-3 cells assessed as cell growth at 10 uM; conditions: read-out: Activity; method in brief: as §1
[7] = test system: ACHN; assay: Cytotoxicity against human ACHN cells assessed as cell growth at 1 uM after 48 hrs by sulforhodamine B assay; conditions: read-out: Activity
Method in brief: (§2)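 NCI-60 five-dose screen. Cells were grown in RPMI 1640 with 5% FBS and 2 mM L-glutamine, plated at 5000–40,000 cells/well and preincubated for 24 h. Time-zero plates were TCA-fixed. DMSO-solubilized drug was added at five concentrations (10-fold or ½-log serial dilutions) for 48 h at 37 °C, 5% CO2. Cells were TCA-fixed, stained with 0.4% SRB and read at 515 nm. Percent growth used time-zero, control and test absorbances.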

[8] = test system: SK-MEL-2; assay: Cytotoxicity against human SK-MEL-2 cells assessed as cell growth at 0.001 uM after 48 hrs by sulforhodamine B assay; conditions: SK-MEL-2, 48 h, read-out: Activity
[9] = test system: Malme-3M; assay: Cytotoxicity against human MALME-3M cells assessed as cell growth at 0.001 uM after 48 hrs by sulforhodamine B assay; conditions: read-out: Activity
[10] = test system: CCRF-CEM; assay: Growth inhibition of human CCRF-CEM cells after 48 hrs by sulforhodamine B assay
Method in brief: (§3)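 NCI five-dose SRB assay in RPMI 1640 with 5% FBS and 2 mM L-glutamine. Cells were preincubated 24 h, then exposed 48 h at 37 °C to five concentrations (10-fold or half-log serial dilutions from DMSO stocks). TCA fixation, SRB staining, and absorbance at 515 nm followed. IC50 was taken where [(Ti−Tz)/(C−Tz)]×100 = 50, with Tz as time-zero cell density.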

[11] = test system: MOLT-4; assay: Cytotoxicity against human MOLT4 cells assessed as cell growth at 0.001 uM after 48 hrs by sulforhodamine B assay; conditions: MOLT-4, 48 h, read-out: Activity
[12] = test system: PC-3; assay: Cytotoxicity against human PC3 cells assessed as cell growth at 0.01 uM after 48 hrs by sulforhodamine B assay; conditions: PC-3, 48 h, read-out: Activity
[13] = test system: UACC-257; assay: Cytotoxicity against human UACC257 cells assessed as cell growth at 10 uM; conditions: read-out: Activity; method in brief: as §1
[14] = test system: HT-29; assay: Cytotoxicity against human HT-29 cells assessed as cell growth at 100 nM after 48 hrs by sulforhodamine B assay; conditions: HT-29, 48 h, read-out: Activity
[15] = test system: 786-0; assay: Cytotoxicity against human 786-0 cells assessed as cell growth at 0.001 uM after 48 hrs by sulforhodamine B assay; conditions: 786-0, 48 h, read-out: Activity; method in brief: as §2
[16] = test system: SW-620; assay: Cytotoxicity against human SW620 cells assessed as cell growth at 0.001 uM after 48 hrs by sulforhodamine B assay; conditions: SW-620, 48 h, read-out: Activity
[17] = test system: NCI-H460; assay: Cytotoxicity against human NCI-H460 cells assessed as cell growth at 0.01 uM after 48 hrs by sulforhodamine B assay; conditions: NCI-H460, 48 h, read-out: Activity
[18] = test system: OVCAR-5; assay: Cytotoxicity against human OVCAR5 cells assessed as cell growth at 1 uM after 48 hrs by sulforhodamine B assay; conditions: OVCAR-5, 48 h, read-out: Activity
[19] = test system: NCI-H23; assay: Cytotoxicity against human NCI-H23 cells assessed as cell growth at 10 uM; conditions: read-out: Activity; method in brief: as §1
[20] = test system: SW-620; assay: Cytotoxicity against human SW620 cells assessed as cell growth at 0.01 uM after 48 hrs by sulforhodamine B assay; conditions: SW-620, 48 h, read-out: Activity
[21] = test system: RXF 393; assay: Cytotoxicity against human RXF393 cells assessed as cell growth at 10 uM; conditions: read-out: Activity; method in brief: as §1
[22] = test system: HCT-15; assay: Cytotoxicity against human HCT15 cells assessed as cell growth at 1 uM after 48 hrs by sulforhodamine B assay; conditions: HCT-15, 48 h, read-out: Activity
[23] = test system: SNB-19; assay: Cytotoxicity against human SNB19 cells assessed as cell growth at 100 nM after 48 hrs by sulforhodamine B assay; conditions: SNB-19, 48 h, read-out: Activity
[24] = test system: MCF7; assay: Cytotoxicity against human MCF7 cells assessed as cell growth at 0.01 uM after 48 hrs by sulforhodamine B assay; conditions: MCF7, 48 h, read-out: Activity
[25] = test system: NCI-H322M; assay: Cytotoxicity against human NCI-H322M cells assessed as cell growth at 0.01 uM after 48 hrs by sulforhodamine B assay; conditions: read-out: Activity
[26] = test system: A549; assay: Growth inhibition of human A549 cells after 48 hrs by sulforhodamine B assay; conditions: A549, 48 h; method in brief: as §3

## COc1cc(C)cc(-c2c(-c3ccnc(-c4ccc(N(C)C)cc4)c3)cnn2CC#N)c1
[1]
  GI50: < 0.01 µM
  TGI: 0.0553 µM
  CC50: > 100 µM
[2]
  growth at 10 µM: -20%
[3]
  growth at 10 µM: 9.74%
[4]
  growth at 10 µM: -21.1%
[5]
  growth at 1 µM: -33%
[6]
  growth at 10 µM: 27%
[7]
  growth at 1 µM: 19%
[8]
  growth at 0.001 µM: 97%
[9]
  growth at 0.001 µM: 97%
[10]
  GI50: 0.237 µM
  LC50: > 100 µM
  TGI: > 100 µM
[11]
  growth at 0.001 µM: 96%
[12]
  growth at 0.01 µM: 30%
[13]
  growth at 10 µM: 83.8%
[14]
  growth at 0.1 µM: -24%
[15]
  growth at 0.001 µM: 95%
[16]
  growth at 0.001 µM: 105%
[17]
  growth at 0.01 µM: 35%
[18]
  growth at 1 µM: 81%
[19]
  growth at 10 µM: -10.3%
[20]
  growth at 0.01 µM: 69%
[21]
  growth at 10 µM: 23.3%
[22]
  growth at 1 µM: 9%
[23]
  growth at 0.1 µM: 27%
[24]
  growth at 0.01 µM: 56%
[25]
  growth at 0.01 µM: 83%
[26]
  GI50: 0.155 µM
  LC50: > 100 µM
  TGI: > 100 µM

## Cc1cc(O)cc(-c2nn(CC#N)cc2-c2ccnc(-c3ccc(N(C)C)cc3)c2)c1
[1]
  GI50: 3.03 µM
  TGI: 46.8 µM
  CC50: > 100 µM
[2]
  growth at 10 µM: -16%
[3]
  growth at 10 µM: 19.5%
[4]
  growth at 10 µM: -12.8%
[5]
  growth at 1 µM: 2%
[6]
  growth at 10 µM: 41.9%
[7]
  growth at 1 µM: 18%
[8]
  growth at 0.001 µM: 94%
[9]
  growth at 0.001 µM: 91%
[10]
  GI50: 3.59 µM
  LC50: > 100 µM
  TGI: > 100 µM
[11]
  growth at 0.001 µM: 100%
[12]
  growth at 0.01 µM: 92%
[13]
  growth at 10 µM: 54.1%
[14]
  growth at 0.1 µM: 102%
[15]
  growth at 0.001 µM: 102%
[16]
  growth at 0.001 µM: 99%
[17]
  growth at 0.01 µM: 102%
[18]
  growth at 1 µM: 64%
[19]
  growth at 10 µM: 35.9%
[20]
  growth at 0.01 µM: 90%
[21]
  growth at 10 µM: 64.7%
[22]
  growth at 1 µM: 14%
[23]
  growth at 0.1 µM: 93%
[24]
  growth at 0.01 µM: 89%
[25]
  growth at 0.01 µM: 92%
[26]
  GI50: 4.18 µM
  LC50: > 100 µM
  TGI: 54.5 µM

## Cc1cc(O)cc(-c2nn(CC#N)cc2-c2ccnc(-c3ccc(Oc4ccccc4)cc3)c2)c1
[1]
  GI50: 1.59 µM
  TGI: 5.24 µM
  CC50: 39.5 µM
[2]
  growth at 10 µM: -10%
[3]
  growth at 10 µM: 15%
[4]
  growth at 10 µM: 40%
[5]
  growth at 1 µM: -100%
[6]
  growth at 10 µM: 96%
[7]
  growth at 1 µM: -4%
[8]
  growth at 0.001 µM: 91%
[9]
  growth at 0.001 µM: 88%
[10]
  GI50: 2.85 µM
  LC50: > 100 µM
  TGI: > 100 µM
[11]
  growth at 0.001 µM: 99%
[12]
  growth at 0.01 µM: 86%
[13]
  growth at 10 µM: 71.7%
[14]
  growth at 0.1 µM: 91%
[15]
  growth at 0.001 µM: 98%
[16]
  growth at 0.001 µM: 93%
[17]
  growth at 0.01 µM: 100%
[18]
  growth at 1 µM: 35%
[19]
  growth at 10 µM: 42.6%
[20]
  growth at 0.01 µM: 88%
[21]
  growth at 10 µM: 24.6%
[22]
  growth at 1 µM: -34%
[23]
  growth at 0.1 µM: 94%
[24]
  growth at 0.01 µM: 92%
[25]
  growth at 0.01 µM: 89%
[26]
  GI50: 2 µM
  LC50: 24.7 µM
  TGI: 5.07 µM
